MC4R antag cAMP: human MC4R antagonism in cAMP assay; P32245; MC4R-expressing cells, MTII-stimulated cAMP, LANCE TR-FRET; inhibition, % at 6.5 µM; 360,000 tested, 0.48% active; AID 540295;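 active means inhibition above its plate's cutoff, the mean of tested wells on that plate plus 3 SD, cut at about 29% in these data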;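 further: 0% = Melanotan II alone and 100% = Melanotan II plus saturating MCL0020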
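system = U2OS cells with stable human MC4R expression | also added = Melanotan II challenge after compound preincubation | dosing = one concentration, 6.5 µM nominal | incubation = compound 30 min, challenge 1 h, detection 1 h | measured by = TR-FRET with Eu-cAMP and labeled anti-cAMP, 671 nm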
sPLA2-III inh: Inhibits HGIII-sPLA2 liposome hydrolysis, primary screen. AID 743126. QFRET BODIPY PC-A2 liposome hydrolysis, fluorescence. inhibition, % at 12.2 µM. 370,000 tested, 0.56% active. Q9NZ20;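 active means inhibition above mean plus 3 SD of compounds lying within the high and low control bounds, cut at about 19% in these data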;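 further: 0% = median of test compound wells and 100% = no enzyme DMSO wells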
MC4R ag barr: human MC4R agonism via beta-arrestin; activation, % at 8.9 µM; U2OS MC4R beta-arrestin complementation, luminescence; percent of melanotan II response, DMSO zero; P32245; 360,000 tested, 0.98% active;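 active means activation above a per-plate cutoff, the mean activation of sample wells on that plate plus 3 SD, cut at about 8% in these data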
Granule exo inh: lytic granule exocytosis inhibition. TALL-104 LAMP-1 surface exposure, flow cytometry; cells stimulated with thapsigargin and PMA. inhibition, % at 10 µM. 360,000 tested, 0.66% active. AID 651702;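 active means inhibition above about 55%, limit read from the data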
NTR1 agonist: activates human neurotensin receptor 1; activation, % at 20 µM; NTR1-U2OS beta-arrestin-GFP spot imaging, agonist mode; 330,000 tested, 0.17% active; AID 493036; P30989;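 active means activation at or above 40% of the spot to cytoplasm intensity ratio, with at least 20 cells analyzed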;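 further: 0% = DMSO without peptide and 100% = 100 nM NTR1 peptide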
Bfl-1 A1 inh: inhibitors of the anti-apoptotic protein A1, read as caspase activation. MEF A1-2A-BIM cells, Caspase-Glo 3/7 luminescence, 3 h; percent of clofoctol response, vehicle zero. caspase activation, % (concentration not given with the values). 330,000 tested, 0.066% active;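 active means over half of replicate activation scores above 10%, or exactly half above 10 with the replicate mean above 10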
MC4R barr conf: human MC4R beta-arrestin agonism confirmation; shares compounds with MC4R ag barr; U2OS MC4R beta-arrestin recruitment, luminescence; scaled DMSO 0%, Melanotan II 100%; activation, % at 8.9 µM; 2,400 tested, 31% active;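 active means mean activation across replicates above the hit cutoff set in the earlier primary screen, cut at about 8% in these data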
MOR DOR agonist: activates mu-delta opioid heterodimer, MC4R agonist counter-screen; shares compounds with MC4R ag barr; U2OS PathHunter beta-arrestin, beta-gal luminescence; percent of deltorphin B response, DMSO zero; activation, % at 9.2 µM; 2,400 tested, 5.8% active;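 active means mean activation across replicates exceeds the hit threshold derived in the earlier primary screen, cut at about 18% in these data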;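 further: 100% = deltorphin B at 0.9 µM final and 0% = DMSO alone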
Target sequence (P35372 whole entry, looked up): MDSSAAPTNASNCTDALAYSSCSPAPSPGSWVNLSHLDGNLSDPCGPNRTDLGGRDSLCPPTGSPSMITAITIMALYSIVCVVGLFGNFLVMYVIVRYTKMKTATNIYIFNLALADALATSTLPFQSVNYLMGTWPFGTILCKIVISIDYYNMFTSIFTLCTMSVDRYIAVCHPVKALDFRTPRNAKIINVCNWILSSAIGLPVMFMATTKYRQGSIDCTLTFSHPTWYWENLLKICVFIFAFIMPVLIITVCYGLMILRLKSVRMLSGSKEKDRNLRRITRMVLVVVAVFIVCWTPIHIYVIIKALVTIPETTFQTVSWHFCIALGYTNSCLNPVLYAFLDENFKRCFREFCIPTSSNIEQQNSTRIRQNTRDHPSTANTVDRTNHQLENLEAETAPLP
Target sequence (P41143 whole entry, looked up): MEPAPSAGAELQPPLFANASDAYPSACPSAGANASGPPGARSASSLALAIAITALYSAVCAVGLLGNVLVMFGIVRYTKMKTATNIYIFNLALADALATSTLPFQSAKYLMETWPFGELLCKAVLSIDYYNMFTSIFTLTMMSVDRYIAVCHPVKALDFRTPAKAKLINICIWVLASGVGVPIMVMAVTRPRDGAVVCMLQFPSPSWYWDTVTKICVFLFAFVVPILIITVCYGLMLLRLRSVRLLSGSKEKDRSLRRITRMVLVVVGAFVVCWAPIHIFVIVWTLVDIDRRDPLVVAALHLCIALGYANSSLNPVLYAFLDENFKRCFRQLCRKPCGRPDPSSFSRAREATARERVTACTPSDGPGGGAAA
Active calls of the source: *; ? = inconclusive; / = no result shown. Rows were chosen to be rich in hits. Some 2.5% of all compounds tested hit in one or more screens of this group.

SMILES	MC4R antag cAMP	sPLA2-III inh	MC4R ag barr	Granule exo inh	NTR1 agonist	Bfl-1 A1 inh	MC4R barr conf	MOR DOR agonist
Cc1cc(Br)ccc1SCC(=O)OC/C(O)=C(\C#N)c1nc2ccccc2[nH]1	20	-5	12*	0	4	0	3	2
CCCCNS(=O)(=O)c1ccc(NS(=O)(=O)c2c(C)cc(C)cc2C)cc1	1	-18	12*	7	10	0	7	4
CC(=O)Nc1cccc(NC(=O)CCCC2CCCCC2)c1	6	1	-1	4	1	1	/	/
CC(=O)c1nn(-c2ccc(Cl)cc2)cc1C(=O)c1ccccc1	1	-3	18*	-8	0	2	4	16
Cc1cc(N2CCN(C(=O)c3ccco3)CC2)n2nc(-c3cccc(Cl)c3)cc2n1	-7	0	26*	25	10	0	31*	7
Cc1ccc(-c2nnc(-c3ccc(NC(=O)Cc4cccs4)cc3)o2)cc1	-2	-2	36*	-3	4	0	22*	5
C[C@H](O)[C@@H]1C(=O)N2CCc3c([nH]c4c(-c5ccccc5)cccc34)[C@@H]2C[C@@H]1N(C)C(=O)Nc1ccccc1	/	-38	/	/	/	/	/	/
O=C(O)C1=C[C@H](c2cccs2)C[C@H](OCc2ccc(CO)cc2)O1	2	-7	-2	3	-1	0	/	/
Cc1ccc(NC(=O)CCN2C(=O)c3cccc4cccc(c34)C2=O)cc1	5	2	19*	-2	2	0	3	8
S=c1[nH]nc(-c2cccs2)n1/N=C/c1cn(-c2ccccc2)nc1-c1cccs1	25	1	10*	-3	8	-4	1	4
CCCCOc1ccc(/C=N/NC(=S)Nc2cc(C)ccc2C)cc1	1	2	12*	0	4	1	5	4
COc1ccc(CCNC(=O)c2cc(COc3c(C)cccc3C)on2)c(OC)c1	7	0	1	3	-1	1	/	/
CC(C)(C)c1ccc(-c2noc(CCC(=O)NC3CC3)n2)cc1	/	2	/	/	/	/	/	/
N#C/C(=C\c1cn(CCOc2ccccc2F)c2ccccc12)C(=O)NCc1cccs1	10	-7	10*	-6	2	0	26*	8
COCCn1c(=NC(=O)/C=C/c2cccs2)sc2cc(NC(C)=O)ccc21	9	-21	10*	-3	1	-1	1	7
C=CCOc1ccc(/C=N/N2C(=O)C(CC(=O)Nc3ccc(F)cc3F)SC2=NC)cc1 (stereo not given)	6	4	11*	8	6	-2	0	4
Cc1ccc(NC(=O)C2CCN(S(=O)(=O)c3ccc(Cl)c(C(F)(F)F)c3)CC2)nc1	2	-7	9.9*	-2	0	0	2	7
CC(=O)Nc1cc(-c2cccc(C(=O)N(C)C)c2)cn2c(-c3ccccc3)cnc12	14	5	1	0	/	/	/	/
S=c1[nH]nc(-c2ccc(Cl)cc2Cl)n1-c1ccccc1	7	16	0	-1	0	1	/	/
O=c1ccc2cc(S(=O)(=O)N3CCN(c4cc(Cl)ccc4Cl)CC3)ccc2o1	10	6	-1	-1	0	0	/	/
CCOCC(=O)Nc1c(C(=O)Nc2ccc(OC)cc2OC)oc2ccccc12	3	-1	13*	-1	11	-1	9.9*	6
O=C(N/N=C/c1ccc(F)cc1)c1cc(-c2ccccn2)nc2ccccc12	0	1	16*	-1	9	/	0	11
OC(COc1ccc(F)cc1Cl)CN1CCC(Cc2ccccc2)CC1 (stereo not given)	3	-10	11*	32	5	0	9.3*	11
COc1cccc(Nc2nc(C(N)COCc3ccccc3)cs2)n1 (stereo not given)	5	7	3	-9	/	/	/	/
O=C(CSc1nnc(-c2ccco2)n1-c1ccc(Cl)cc1)Nc1ccccc1-c1ccccc1	/	-11	/	/	/	/	/	/
SMILES	MC4R antag cAMP	sPLA2-III inh	MC4R ag barr	Granule exo inh	NTR1 agonist	Bfl-1 A1 inh	MC4R barr conf	MOR DOR agonist
CN(C)c1ccc(C(=O)OCc2ccccc2)cc1	-3	12	0	3	-2	1	/	/
COc1ccc(C(=O)N/C(=C\c2cccc3ccccc23)C(=O)N2CCN(C)CC2)cc1	-2	-2	-1	-12	-1	0	/	/
CCc1nnc(NC(=O)c2ccc(COc3cccc(C)c3)o2)s1	19	0	14*	7	-1	1	3	2
COc1ccc(/C=N/Nc2cc(C)nc3ccc(OC)cc23)c(OC)c1	-12	-9	32*	52	17	0	57*	43*
CC(=O)Nc1cc(-c2ccc(S(C)(=O)=O)cc2)cn2c(-c3ccc(F)c(Cl)c3)cnc12	11	-16	20*	-5	/	/	17*	4
COc1cc(NC(=O)C2CCCN(S(=O)(=O)c3ccc(C)cc3)C2)cc(OC)c1 (stereo not given)	/	-28	/	/	/	/	/	/
COc1ccc2nc(C)cc(SCC(=O)NNC(=O)COc3ccc(C)cc3)c2c1	7	-9	10*	-2	3	?	-2	2
O=C(CCCCCn1c(SCC(=O)c2ccccc2)nc2ccccc2c1=O)NCc1ccco1	11	-21	28*	-3	7	0	6	13
CC(=O)c1ccc(N2CCN(S(=O)(=O)c3cc4c(cc3C)NC(=O)CO4)CC2)cc1	7	8	16*	3	0	/	1	2
O=C(CCCN1C(=O)/C(=C/c2cccs2)SC1=S)NNC(=O)c1ccccc1O	-3	19	18*	3	3	1	2	4
COc1ccc(-c2nnc(SCC(=O)Nc3ccccc3OC)o2)cc1	-4	1	-2	-1	1	0	/	/
CCOC(=O)Cc1csc(NC(=O)c2sc3nc4cc(C)ccc4cc3c2N)n1	11	1	39*	4	3	-1	25*	2
COc1ccc(C(=O)N(c2c(C)cccc2C)C(COC(C)=O)COC(C)=O)cc1	/	1	/	-1	/	/	/	/
c1cncc(-c2ccc3ncnc(NCc4ccc5c(c4)OCO5)c3c2)c1	0	0	-1	6	0	1	/	/

Screening data: PubChem BioAssay, several laboratories
